Laboratory results taken from ChEMBL document CHEMBL1129988, “4-substituted cubylcarbinylamines: a new class of mechanism-based monoamine oxidase B inactivators” (J Med Chem, 1997).

How the values were obtained:
[1] = molecular target: T1, Amine oxidase [flavin-containing] B (Bos taurus, UniProt P56560); experiment: Inactivation constant was determined against mitochondrial Monoamine oxidase B
T1 sequence (P56560 whole entry): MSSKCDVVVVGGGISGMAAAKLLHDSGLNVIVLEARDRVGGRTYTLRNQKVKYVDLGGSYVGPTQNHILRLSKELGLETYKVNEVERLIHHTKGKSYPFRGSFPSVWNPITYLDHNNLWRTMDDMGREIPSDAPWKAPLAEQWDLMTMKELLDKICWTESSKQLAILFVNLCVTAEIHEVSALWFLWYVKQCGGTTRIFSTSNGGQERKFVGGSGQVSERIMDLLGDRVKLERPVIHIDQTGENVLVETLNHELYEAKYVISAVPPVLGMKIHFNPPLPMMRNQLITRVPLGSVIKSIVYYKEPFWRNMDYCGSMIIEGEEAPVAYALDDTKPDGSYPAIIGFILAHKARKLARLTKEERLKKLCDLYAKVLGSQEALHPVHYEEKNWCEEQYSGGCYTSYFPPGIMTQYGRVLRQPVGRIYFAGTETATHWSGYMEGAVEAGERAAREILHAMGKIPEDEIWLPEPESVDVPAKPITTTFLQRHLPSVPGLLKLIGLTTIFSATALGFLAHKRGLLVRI
Method in brief: (§1)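 MAO B (20 μL of 2.6 mg/mL) was added to the amine hydrochloride at various concentrations, in 100 mM Tris pH 9.0 with 4% v/v DMSO. The mixture was incubated at 25 °C. At intervals an aliquot was diluted 1:50 into 1.0 mM benzylamine in the same buffer, and activity was read as the change in absorbance at 250 nm. Activity is expressed relative to a no-inactivator DMSO control. K_I and k_inact were derived by the Kitz–Wilson method.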

[2] = molecular target: T1, Amine oxidase [flavin-containing] B; experiment: K inact/KI against Monoamine oxidase B; method in brief: as §1
[3] = molecular target: T1, Amine oxidase [flavin-containing] B; experiment: Inhibition constant was evaluated against mitochondrial Monoamine oxidase B; method in brief: as §1

Row | Structure (SMILES) | kinact [1] | kinact/KI [2] | Ki [3]
1 | NCC12C3C4C1C1C2C3C41C1CC1 (centres undefined) | 0.00467 s⁻¹ | 18.3 M⁻¹ s⁻¹ | 260 µM
2 | NCC12C3C4C5C3C1C5C42 (centres undefined) | 0.00055 s⁻¹ | 3.17 M⁻¹ s⁻¹ | 170 µM
3 | NCC12C3C4C1C1C2C3C41c1ccccc1 (centres undefined) | 0.0125 s⁻¹ | 105 M⁻¹ s⁻¹ | 120 µM
